This excerpt belongs to a sample that is enriched for hits.
H69AR inhibit – growth inhibitors of human H69AR lung tumor cells; H69AR lung tumor viability, ATP luminescence, 72 h; stronger effect = lower value; viability, % at 10 µM; 85,000 tested, 6% active; AID 598;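 active = viability at or below 40%; inactive = viability above 40%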;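 also: multidrug resistant small cell line overexpressing MRP-1 efflux transporter; 100% = mean luminescence of untreated control wells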
PTEN del growth – growth suppressors of cells with PTEN tumor suppressor deletion. HCT116 PTEN-null viability, CellTiter-Glo, 60 h; stronger effect = lower value. viability, % at 10 µM. 140,000 tested, 1.2% active. AID 827;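 active = viability at or below a set limit, 4 SD under the median of all tested compounds, cut at about 3.7% in these data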;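 also: PTEN knockout HCT116 line with beta catenin targeted HCT116 as companion control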
bCat KO growth – beta-catenin-lacking colon tumor cell growth suppression. HCT116 beta-catenin knockout viability, CellTiter-Glo, 60 h; stronger effect = lower value. viability, % at 10 µM. 140,000 tested, 1.5% active;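 active = viability at or under a set limit, the compound median less 4 SD, cut at about 6% in these data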;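 also: 0% = Hyamine 1622 control at 20 µM and 100% = untreated cell control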
HUVEC prolif 384 – blocks proliferation of human endothelial cells; viability, % at 10 µM (by protocol); AID 648; HUVEC proliferation, CellTiter-Glo luminescence, 72 h; stronger effect = lower value; 86,000 tested, 1.1% active;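 active = viability at or below 30%; inactive = viability above 30%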;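 also: 100% = median luminescence of DMSO-only cell control wells on each plate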
Lung fibro prol – blocks proliferation of human lung fibroblasts. LL 47 human lung fibroblast viability, ATP luminescence; stronger effect = lower value. viability, % at 10 µM. 85,000 tested, 1.1% active;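 active = viability at or below 50% in the single dose screen; inactive = viability above 50%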;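 also: compound exposure lasted 72 h before the ATP readout; 100% = median luminescence of untreated cell-only wells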
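Test system: LL 47 human lung fibroblasts / Quantity: 1,150 cells in each well / Medium: IMEM growth medium with 15% fetal bovine serum / Incubation: 72 h compound exposure at 37 °C after overnight plating / Detection: CellTiter-Glo luminescence measuring cellular ATP / Read-out: % viability versus median cells-only luminescence / Benchmarks: cell-only wells, no compound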
Active calls of the source: *; nt = no result shown.

SMILES	H69AR inhibit	PTEN del growth	bCat KO growth	HUVEC prolif 384	Lung fibro prol
CCOc1ccc(N(CC(=O)Nc2ccccc2C)S(=O)(=O)c2c(C)noc2C)cc1	19*	12	10	50	49*
CCC(=O)NC(=S)NNC(=O)c1ccc(OC)cc1	nt	29	38	nt	nt
Cc1ccnc2nc(C(=O)OCC(=O)NCCc3ccccc3)nn12	nt	92	92	nt	nt
COc1cc(/C=C2/C(=N)N3C=CSC3=NC2=O)ccc1OCCCOc1c(C)cccc1C	44	87	87	77	94
CCOC(=O)c1ccc(N=Cc2nc(-c3ccccc3)oc2OC(C)=O)cc1	19*	94	90	55	97
CCCCCC(=O)Nc1nc2ccccc2[nH]1	31*	46	51	86	84
C#CCn1c(=NC(=O)c2cccs2)sc2cccc(OCC)c21	23*	92	92	79	95
COc1ccc2c(C)nc(Nc3nc(C)cc(=O)[nH]3)nc2c1	23*	nt	nt	2.6*	8.6*
S=C(Nc1ccc(Cl)c(Cl)c1)NC1CCN(Cc2ccccc2)CC1	nt	8	3.8*	nt	nt
N=c1c(-c2nc3ccccc3[nH]2)cc(C(=O)c2cccs2)nn1-c1ccc(Cl)cc1	7.4*	nt	nt	24*	71
COc1ccc2c(c1)O[C@H](c1ccc3c(c1)OCO3)[C@@H](OC(=O)N[C@H](C)C1CCCCC1)C2=O	nt	1.2*	11	nt	nt
CCCCNc1ncnc2c1cnn2-c1ccccc1	13*	23	15	72	68
O=C1C(=C2CCCCC2)SC(=S)N1Cc1ccco1	11*	62	64	82	94
O=c1cc(-c2ccccc2)[nH]c2ccccc12	31*	13	9	53	57
Cc1onc(-c2ccccc2Cl)c1C(=O)Nc1ncn[nH]1	nt	99	101	nt	nt
Cc1sc2nc(SCC(=O)NCc3ccco3)n(-c3ccccc3)c(=O)c2c1C	55	89	92	80	88
N#CC1=C2SCN(Cc3ccco3)CN2C(=O)CC1c1ccccc1F (stereo not drawn)	40*	94	100	96	91
CC(=O)N1CCN(c2ccccc2NC(=O)COc2ccc(Cl)cc2Cl)CC1	57	61	78	92	84
O=S(=O)(/C(=C/c1ccc(C(F)(F)F)cc1)c1nc2ccccc2[nH]1)c1ccccc1	nt	1.6*	1.5*	nt	nt
CC(C)c1ccc(N=c2c([N+](=O)[O-])nn(-c3ccc4c(c3)OCCO4)n2O)cc1	nt	87	88	nt	nt
COc1ccc2c(c1)O[C@@H](c1ccc3c(c1)OCO3)[C@H](OC(=O)Nc1cc(OC)c(OC)c(OC)c1)C2=O	nt	15	16	nt	nt
COc1ccc(-c2noc(CSc3nnc(Cc4ccccc4)n3-c3ccc(Cl)cc3)n2)cc1	13*	69	76	74	103
COc1ccc(S(=O)(=O)NC2CCCCC2)c(C)c1C	85	88	100	111	100
O=c1ccc(NS(=O)(=O)c2ccccc2)cn1Cc1ccc(Cl)c(Cl)c1	nt	88	78	nt	nt
O=C(Nc1ccc2c(c1)CCC2)C1CCN(c2c3c(nc4ncnn24)CCC3)CC1	32*	52	34	77	78
SMILES	H69AR inhibit	PTEN del growth	bCat KO growth	HUVEC prolif 384	Lung fibro prol
CCCCCCCC(=O)N/N=C(\C)c1cccnc1	93	105	90	93	98
NC/C(=N\O)c1ccc(Cl)cc1Cl	108	93	92	98	97
CCCC1(CCC)NC(=O)N(CC(=O)Nc2ccccc2OC)C1=O	123	98	102	96	15*
CCOc1ccccc1C1C(C(=O)OC)=C(N)OC2=C1C(=O)CCC2 (stereo not drawn)	86	104	96	110	102
O=C(COc1ccc(/C=N/NC(=O)c2cc3ccccc3o2)cc1Br)Nc1ccccc1	nt	3.5*	1.8*	nt	nt
CCN1c2ccccc2NC2C1C(C(C)=O)C(=O)N2c1ccc(Cl)cc1 (stereo not drawn)	18*	69	75	54	79
CCCCCCCCc1nnc(NC(=O)c2ccco2)s1	101	92	95	93	112
CCOc1ccc(N(CC(=O)Nc2cccc(OC)c2)S(=O)(=O)c2c(C)noc2C)cc1	72	56	53	88	89
CCOC(=O)CSc1ncc(-c2ccc([N+](=O)[O-])cc2)[nH]1	nt	96	94	nt	nt

Screening data as filed in PubChem BioAssay.
